Our source for the Activity values is ChEMBL document CHEMBL2331493, “Chemical tagging of a drug target using 5-sulfonyl tetrazole” (Bioorg Med Chem Lett, 2013).

Test [1] has as its target Peptidyl-prolyl cis-trans isomerase A (Homo sapiens) (UniProt P62937). Nature of the test: Binding affinity to cyclophilin A in human Jurkat cell lysates at 1.1 uM after 24 hrs by SDS-PAGE analysis. The method, boiled down: (§1)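 Biotinylated probe incubated with a lysate of Jurkat cells (human leukemia T cells). The lysate was then mixed with streptavidin beads to pull down proteins with affinity for the probe. Bead-captured proteins were resolved by SDS–PAGE, and protein bands were read out.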

Test [2] shares this target. As to the kind of experiment: Binding affinity to cyclophilin A in human Jurkat cell lysates at 1.1 uM after 24 hrs by SDS-PAGE analysis in presence of cyclosporine A.
Test [3] has the same target. Nature of the test: Binding affinity to biotin-tagged cyclophilin A in human Jurkat cell lysates at 1.1 uM after 24 hrs by SDS-PAGE analysis. The method, boiled down:
as §1

The target is the same in test [4]. As to the kind of experiment: Binding affinity to cyclophilin A in human Jurkat cell lysates at 1.1 uM after 24 hrs by Western blot analysis. (A western blot detects proteins with antibodies after separation by electrophoresis.)
For test [5] the target is unchanged. Nature of the test: Binding affinity to cyclophilin A in human Jurkat cell lysates at 1.1 uM after 24 hrs by SDS-PAGE analysis in presence of N-ethylmaleimide.

Molecules are shown by their SMILES. Active and inactive are the calls of the source. No cut-off for these calls is given here.

Chain of Peptidyl-prolyl cis-trans isomerase A (Homo sapiens) (P62937 whole entry, looked up): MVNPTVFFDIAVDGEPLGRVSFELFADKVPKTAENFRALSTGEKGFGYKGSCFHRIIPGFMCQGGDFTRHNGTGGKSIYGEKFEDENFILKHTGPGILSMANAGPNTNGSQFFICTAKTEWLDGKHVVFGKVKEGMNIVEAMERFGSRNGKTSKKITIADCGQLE

Consider `CC(C)(C)OC(=O)NCCCC(=O)NCCCCNC(=O)CCS(=O)(=O)c1nnnn1CCCCCNC(=O)CCCC[C@@H]1SC[C@@H]2NC(=O)N[C@@H]21`, for which the outcome in test [1] was inactive.

Take `CC[C@@H]1NC(=O)[C@H]([C@H](O)[C@H](C)C/C=N\OCC(=O)NCCCC(=O)NCCCCNC(=O)CCSc2nnnn2CCCCCNC(=O)CCCC[C@@H]2SC[C@@H]3NC(=O)N[C@@H]32)N(C)C(=O)[C@H](C(C)C)N(C)C(=O)[C@H](CC(C)C)N(C)C(=O)[C@H](CC(C)C)N(C)C(=O)[C@@H](C)NC(=O)[C@H](C)NC(=O)[C@H](CC(C)C)N(C)C(=O)[C@H](C(C)C)NC(=O)[C@H](CC(C)C)N(C)C(=O)CN(C)C1=O`: the outcome in test [2] and in test [3] was inactive. In addition, the result in test [4] and in test [1] was Active.

As to `CC[C@@H]1NC(=O)[C@H]([C@H](O)[C@H](C)C/C=N\OCC(=O)NCCCC(=O)NCCCCNC(=O)CCS(=O)(=O)c2nnnn2CCCCCNC(=O)CCCC[C@@H]2SC[C@@H]3NC(=O)N[C@@H]32)N(C)C(=O)[C@H](C(C)C)N(C)C(=O)[C@H](CC(C)C)N(C)C(=O)[C@H](CC(C)C)N(C)C(=O)[C@@H](C)NC(=O)[C@H](C)NC(=O)[C@H](CC(C)C)N(C)C(=O)[C@H](C(C)C)NC(=O)[C@H](CC(C)C)N(C)C(=O)CN(C)C1=O`, in test [2], the outcome was inactive. Moreover, the result in test [5], in test [4] and in test [1] was Active.

For `CC(C)(C)OC(=O)NCCCC(=O)NCCCCNC(=O)CCSc1nnnn1CCCCCNC(=O)CCCC[C@@H]1SC[C@@H]2NC(=O)N[C@@H]21`, the result in test [1] was inactive.
